Laboratory results taken from ChEMBL document CHEMBL4613315, “Design of First-in-Class Dual EZH2/HDAC Inhibitor: Biochemical Activity and Biological Evaluation in Cancer Cells” (ACS Med Chem Lett, 2020).

What was measured:
U-87 MG = assay: Cytotoxicity against human U87 cells assessed as reduction in cell viability incubated for 72 hrs by CellTiter-Glo Luminescent cell viability assay; assay type: functional, cell-based, U-87MG ATCC
Method in brief: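 Antiproliferative IC50 after 72 h of treatment. Values are means of three independent experiments, each measured in triplicate, ± SD.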

[1] = Induction of apoptosis in human RH4 cells assessed as viable cells at 28 uM incubated for 72 hrs by annexin V-FITC staining based flow cytometry (reference value: 86.6 %); assay type: functional; conditions: Rh4, 72 h, read-out: Activity
Histone deacetylase 3 = Histone deacetylase 3 (Homo sapiens, UniProt O15379); assay: Inhibition of human recombinant HDAC3 using AMC-K(Ac)GL as substrate by fluorescence based assay
[2] = target: T1, Histone-lysine N-methyltransferase EZH2 (Homo sapiens, UniProt Q15910); assay: Inhibition of human EZH2 using core histone as substrate incubated for 1 hr by fluorescence based assay
Target sequence in this assay (Q15910 whole entry): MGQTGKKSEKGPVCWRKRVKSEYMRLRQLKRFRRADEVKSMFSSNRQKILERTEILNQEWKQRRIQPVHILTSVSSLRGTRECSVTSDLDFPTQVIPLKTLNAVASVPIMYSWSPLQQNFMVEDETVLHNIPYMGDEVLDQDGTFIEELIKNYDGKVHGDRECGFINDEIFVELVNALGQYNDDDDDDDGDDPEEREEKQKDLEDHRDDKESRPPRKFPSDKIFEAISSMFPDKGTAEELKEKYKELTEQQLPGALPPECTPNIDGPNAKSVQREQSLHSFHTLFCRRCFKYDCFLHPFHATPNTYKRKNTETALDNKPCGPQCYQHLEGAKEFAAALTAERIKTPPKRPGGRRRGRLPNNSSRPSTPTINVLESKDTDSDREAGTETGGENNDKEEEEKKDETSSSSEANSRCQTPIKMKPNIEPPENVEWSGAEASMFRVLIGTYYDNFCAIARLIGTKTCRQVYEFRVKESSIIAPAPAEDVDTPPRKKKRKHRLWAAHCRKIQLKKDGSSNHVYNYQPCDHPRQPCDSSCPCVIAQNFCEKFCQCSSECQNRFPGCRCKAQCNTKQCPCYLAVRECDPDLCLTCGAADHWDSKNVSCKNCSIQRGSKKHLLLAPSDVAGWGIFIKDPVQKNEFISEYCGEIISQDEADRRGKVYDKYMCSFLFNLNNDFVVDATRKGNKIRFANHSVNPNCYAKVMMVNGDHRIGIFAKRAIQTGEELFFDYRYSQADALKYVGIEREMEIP

U-937 [3] = assay: Cytotoxicity against human U937 cells assessed as reduction in cell viability incubated for 72 hrs by CellTiter-Glo Luminescent cell viability assay; assay type: functional, cell-based; conditions: U-937, 72 h
U-937 [4] = assay: Cytotoxicity against human U937 cells assessed as reduction in cell viability at 25 uM incubated for 96 hrs by CellTiter-Glo Luminescent cell viability assay relative to control; assay type: functional; conditions: U-937, 96 h
Method in brief: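 Viability of U937 (5–25 μM) and RH4 (5–35 μM) cells after 48, 72 and 96 h of treatment at increasing concentrations.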

[5] = Cell cycle arrest in human RH4 cells assessed as subG1 accumulation at 28 uM incubated for 72 hrs by propidium iodide staining based flow cytometry (reference value: 1.9 %); assay type: functional
[6] = Induction of apoptosis in human RH4 cells assessed as necrotic cells at 14 uM incubated for 72 hrs by annexin V-FITC staining based flow cytometry (reference value: 0.4 %); assay type: functional
Histone deacetylase 8 = target: T2, Histone deacetylase 8 (Homo sapiens, UniProt Q9BY41); assay: Inhibition of human recombinant HDAC8 using AMC-K(Ac)GL as substrate by fluorescence based assay
T2 sequence (Q9BY41 whole entry): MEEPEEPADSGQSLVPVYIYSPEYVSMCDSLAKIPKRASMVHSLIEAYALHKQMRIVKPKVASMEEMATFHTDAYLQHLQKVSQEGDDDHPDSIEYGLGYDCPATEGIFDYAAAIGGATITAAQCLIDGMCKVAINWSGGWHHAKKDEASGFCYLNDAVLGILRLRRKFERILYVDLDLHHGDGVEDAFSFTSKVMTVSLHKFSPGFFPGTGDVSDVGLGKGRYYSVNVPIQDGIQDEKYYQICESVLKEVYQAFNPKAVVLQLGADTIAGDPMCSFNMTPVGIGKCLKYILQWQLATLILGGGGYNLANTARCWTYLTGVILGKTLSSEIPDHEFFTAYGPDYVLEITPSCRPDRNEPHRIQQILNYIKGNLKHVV

[7] = Cell cycle arrest in human RH4 cells assessed as subG1 accumulation at 14 uM incubated for 72 hrs by propidium iodide staining based flow cytometry (reference value: 1.9 %); assay type: functional
[8] = target: T3, Protein deacetylase HDAC6 (Homo sapiens) (UniProt Q9UBN7); assay: Inhibition of HDAC6 in human RH4 cells assessed as acetylated alpha-tubulin level at 50 uM in presence of vorinostat incubated for 72 hrs by Western blot analysis (reference value: 1); assay type: cell-based
T3 sequence (whole entry): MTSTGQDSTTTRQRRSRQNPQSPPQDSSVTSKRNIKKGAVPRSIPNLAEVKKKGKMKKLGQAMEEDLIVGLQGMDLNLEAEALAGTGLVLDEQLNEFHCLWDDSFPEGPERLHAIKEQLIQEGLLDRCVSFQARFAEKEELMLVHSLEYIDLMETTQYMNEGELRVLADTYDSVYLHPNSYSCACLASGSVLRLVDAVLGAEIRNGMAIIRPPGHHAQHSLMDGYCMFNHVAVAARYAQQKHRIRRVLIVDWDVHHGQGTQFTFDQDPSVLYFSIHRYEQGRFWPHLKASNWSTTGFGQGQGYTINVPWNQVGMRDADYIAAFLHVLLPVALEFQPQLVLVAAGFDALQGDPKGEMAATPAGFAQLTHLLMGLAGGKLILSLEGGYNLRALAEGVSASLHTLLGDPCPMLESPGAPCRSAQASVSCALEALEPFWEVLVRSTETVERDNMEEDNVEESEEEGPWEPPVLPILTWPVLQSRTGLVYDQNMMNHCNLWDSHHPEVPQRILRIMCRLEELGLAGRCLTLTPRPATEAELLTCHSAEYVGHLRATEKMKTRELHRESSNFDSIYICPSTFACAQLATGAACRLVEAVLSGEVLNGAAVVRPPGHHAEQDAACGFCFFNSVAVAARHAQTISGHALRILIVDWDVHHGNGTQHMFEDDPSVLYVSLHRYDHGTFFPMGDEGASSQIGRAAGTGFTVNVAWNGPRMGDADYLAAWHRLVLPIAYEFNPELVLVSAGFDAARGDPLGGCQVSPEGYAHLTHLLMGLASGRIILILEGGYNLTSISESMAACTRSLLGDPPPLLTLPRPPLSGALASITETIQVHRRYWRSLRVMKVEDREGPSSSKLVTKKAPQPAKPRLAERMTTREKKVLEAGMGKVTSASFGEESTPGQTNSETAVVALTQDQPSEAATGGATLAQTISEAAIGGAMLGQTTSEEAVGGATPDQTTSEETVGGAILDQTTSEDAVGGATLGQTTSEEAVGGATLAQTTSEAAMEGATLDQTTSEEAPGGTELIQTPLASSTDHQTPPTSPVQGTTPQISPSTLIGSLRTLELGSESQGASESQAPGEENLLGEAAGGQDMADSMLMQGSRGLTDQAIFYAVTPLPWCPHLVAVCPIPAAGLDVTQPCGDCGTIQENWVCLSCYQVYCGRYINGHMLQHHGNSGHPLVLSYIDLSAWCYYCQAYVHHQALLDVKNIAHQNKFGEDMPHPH
Method in brief: (§1)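 RH4 cells co-treated with EZH2 inhibitor at 50 μM plus HDAC inhibitor at 0.15 μM; Western blot after 72 or 96 h for H3K27me3 or acetyl-tubulin, vinculin loading control; densitometry normalized to loading control then DMSO vehicle.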

[9] = target: T1, Histone-lysine N-methyltransferase EZH2; assay: Inhibition of EZH2 in human U937 cells assessed as H3K27me3 level at 50 uM incubated for 96 hrs by Western blot analysis; assay type: cell-based; conditions: U-937
Target sequence in this assay (Q15910 whole entry, looked up): as the sequence (Q15910 whole entry) above

[10] = target: T3, Protein deacetylase HDAC6 (Homo sapiens); assay: Inhibition of HDAC6 in human RH4 cells assessed as acetylated alpha-tubulin level at 50 uM in presence of vorinostat incubated for 96 hrs by Western blot analysis (reference value: 1); assay type: cell-based; method in brief: as §1
U-937 [11] = assay: Cytotoxicity against human U937 cells assessed as reduction in cell viability at 25 uM in presence of vorinostat incubated for 72 hrs by CellTiter-Glo Luminescent cell viability assay relative to control; assay type: functional; conditions: U-937, 72 h
Method in brief: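 Viability after 72 h of single-agent or combined treatment with the HDAC inhibitor (0.05–0.25 μM) and the EZH2 inhibitor. EZH2 inhibitor range: U937 5–25 μM; RH4 10–50 μM. Synergy was assessed by combination index and isobologram analysis.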

[12] = target: T1, Histone-lysine N-methyltransferase EZH2; assay: Inhibition of EZH2 in human RH4 cells assessed as H3K27me3 level at 50 uM incubated for 96 hrs by Western blot analysis; assay type: cell-based
Target sequence in this assay (Q15910 whole entry, looked up): as the sequence (Q15910 whole entry) above

Histone deacetylase 3, sequence (O15379 whole entry): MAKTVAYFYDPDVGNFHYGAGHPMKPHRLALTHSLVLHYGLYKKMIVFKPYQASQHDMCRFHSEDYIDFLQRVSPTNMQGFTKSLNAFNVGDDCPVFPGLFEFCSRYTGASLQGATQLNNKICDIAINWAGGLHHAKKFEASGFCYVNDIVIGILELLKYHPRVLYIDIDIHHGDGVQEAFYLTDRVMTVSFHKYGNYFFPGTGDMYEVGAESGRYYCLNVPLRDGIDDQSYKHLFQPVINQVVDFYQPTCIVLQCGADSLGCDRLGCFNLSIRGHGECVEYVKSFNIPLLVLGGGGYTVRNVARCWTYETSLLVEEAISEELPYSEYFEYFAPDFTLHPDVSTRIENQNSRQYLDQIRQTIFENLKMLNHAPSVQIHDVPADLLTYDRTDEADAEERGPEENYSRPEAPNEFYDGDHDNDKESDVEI

IC50 (Histone deacetylase 3) [µM]	IC50 [2] [µM]	IC50 (Histone deacetylase 8) [µM]	fold change (FC) [8]	fold change (FC) [9]	fold change (FC) [10]	fold change (FC) [12]	Structure (SMILES)	IC50 (U-87 MG) [µM]	viability at 28 µM [1] [%]	IC50 (U-937 [3]) [µM]	inhibition at 25 µM (U-937 [4]) [%]	Activity [5] [%]	Activity [6] [%]	Activity [7] [%]	inhibition at 25 µM (U-937 [11]) [%]
0.45	7.37	0.11	–	–	–	–	Cc1cc(C)c(CNC(=O)c2cc(C)n(-c3cccc(NC(=O)CCCCCCC(=O)NO)c3)c2C)c(=O)[nH]1	20	68.7	9	90	28.1	0.4	3.8	–
–	5.78	–	2.4	0.9	1.3	0.3	Cc1cc(C)c(CNC(=O)c2cc(C)n(-c3ccccc3)c2C)c(=O)[nH]1	–	–	–	–	–	–	–	90
